Experimental data taken from ChEMBL document CHEMBL3797186, “Single Residue Substitutions That Confer Voltage-Gated Sodium Ion Channel Subtype Selectivity in the NaV1.7 Inhibitory Peptide GpTx-1” (J Med Chem, 2016).
Positions of bridges follow the written chain, without caps; N, C: chain ends. Residues, ends and D or L forms follow the SMILES beside them.

How the values were obtained:
[1] = target: Sodium channel protein type 9 subunit alpha (Homo sapiens, UniProt Q15858); experiment: Inhibition of human Nav1.7 expressed in HEK293 cells assessed as inward peak current by ion-works quattro patch clamp electrophysiology method; type: cell-based
Chain of Sodium channel protein type 9 subunit alpha (Q15858 whole entry): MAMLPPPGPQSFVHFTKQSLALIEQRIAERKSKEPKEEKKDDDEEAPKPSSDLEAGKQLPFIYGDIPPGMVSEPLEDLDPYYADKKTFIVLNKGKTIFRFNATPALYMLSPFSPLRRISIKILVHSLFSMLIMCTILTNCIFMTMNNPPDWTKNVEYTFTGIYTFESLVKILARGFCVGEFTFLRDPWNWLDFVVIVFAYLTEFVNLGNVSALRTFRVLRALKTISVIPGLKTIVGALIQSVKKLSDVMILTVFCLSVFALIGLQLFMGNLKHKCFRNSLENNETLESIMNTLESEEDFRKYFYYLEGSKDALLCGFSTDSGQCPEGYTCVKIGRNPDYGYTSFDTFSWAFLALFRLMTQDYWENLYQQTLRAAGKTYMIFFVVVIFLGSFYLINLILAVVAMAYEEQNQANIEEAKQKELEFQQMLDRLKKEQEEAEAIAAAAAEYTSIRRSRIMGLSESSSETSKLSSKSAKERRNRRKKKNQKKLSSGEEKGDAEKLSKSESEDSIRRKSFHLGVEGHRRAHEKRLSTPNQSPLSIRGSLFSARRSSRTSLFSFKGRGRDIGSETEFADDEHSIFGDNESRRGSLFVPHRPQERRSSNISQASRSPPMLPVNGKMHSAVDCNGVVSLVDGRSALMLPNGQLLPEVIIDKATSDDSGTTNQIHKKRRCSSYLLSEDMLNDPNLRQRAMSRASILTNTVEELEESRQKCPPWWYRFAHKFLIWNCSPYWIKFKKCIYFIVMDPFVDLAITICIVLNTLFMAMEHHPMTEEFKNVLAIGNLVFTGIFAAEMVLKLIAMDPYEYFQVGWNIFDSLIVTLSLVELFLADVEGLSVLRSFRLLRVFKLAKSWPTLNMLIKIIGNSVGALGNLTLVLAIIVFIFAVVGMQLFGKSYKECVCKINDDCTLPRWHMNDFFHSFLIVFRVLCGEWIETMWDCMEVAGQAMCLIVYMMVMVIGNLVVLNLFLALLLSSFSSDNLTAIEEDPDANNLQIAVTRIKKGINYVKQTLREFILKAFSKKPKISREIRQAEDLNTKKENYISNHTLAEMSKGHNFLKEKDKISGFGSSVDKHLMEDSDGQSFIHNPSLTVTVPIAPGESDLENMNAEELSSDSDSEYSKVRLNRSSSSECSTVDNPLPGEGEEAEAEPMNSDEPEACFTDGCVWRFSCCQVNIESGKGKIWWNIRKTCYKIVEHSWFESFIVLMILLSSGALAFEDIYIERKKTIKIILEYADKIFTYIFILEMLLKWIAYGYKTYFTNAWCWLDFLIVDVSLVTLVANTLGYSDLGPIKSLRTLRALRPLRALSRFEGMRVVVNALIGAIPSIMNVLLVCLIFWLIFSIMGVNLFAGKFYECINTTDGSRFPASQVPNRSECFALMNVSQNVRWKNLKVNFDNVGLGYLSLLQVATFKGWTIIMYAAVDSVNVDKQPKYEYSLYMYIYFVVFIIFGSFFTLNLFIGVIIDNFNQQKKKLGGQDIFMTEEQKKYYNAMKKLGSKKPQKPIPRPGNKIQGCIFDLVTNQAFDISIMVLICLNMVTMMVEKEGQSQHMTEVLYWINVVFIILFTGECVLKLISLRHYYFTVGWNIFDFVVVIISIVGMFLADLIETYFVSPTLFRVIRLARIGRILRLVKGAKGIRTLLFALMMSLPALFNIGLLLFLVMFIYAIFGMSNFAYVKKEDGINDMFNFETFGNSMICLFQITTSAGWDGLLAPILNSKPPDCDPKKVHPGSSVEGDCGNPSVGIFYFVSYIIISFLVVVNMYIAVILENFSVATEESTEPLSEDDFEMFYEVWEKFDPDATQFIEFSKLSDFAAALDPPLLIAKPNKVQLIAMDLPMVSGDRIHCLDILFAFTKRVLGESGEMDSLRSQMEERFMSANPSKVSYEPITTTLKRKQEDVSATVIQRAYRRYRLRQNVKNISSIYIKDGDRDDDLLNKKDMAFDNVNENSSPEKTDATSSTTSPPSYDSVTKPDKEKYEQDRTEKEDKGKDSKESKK

[2] = target: Sodium channel protein type 5 subunit alpha (Homo sapiens, UniProt Q14524); experiment: Inhibition of human Nav1.5 expressed in HEK293 cells assessed as inward peak current by ion-works quattro patch clamp electrophysiology method; type: cell-based
Chain of Sodium channel protein type 5 subunit alpha (Q14524 whole entry): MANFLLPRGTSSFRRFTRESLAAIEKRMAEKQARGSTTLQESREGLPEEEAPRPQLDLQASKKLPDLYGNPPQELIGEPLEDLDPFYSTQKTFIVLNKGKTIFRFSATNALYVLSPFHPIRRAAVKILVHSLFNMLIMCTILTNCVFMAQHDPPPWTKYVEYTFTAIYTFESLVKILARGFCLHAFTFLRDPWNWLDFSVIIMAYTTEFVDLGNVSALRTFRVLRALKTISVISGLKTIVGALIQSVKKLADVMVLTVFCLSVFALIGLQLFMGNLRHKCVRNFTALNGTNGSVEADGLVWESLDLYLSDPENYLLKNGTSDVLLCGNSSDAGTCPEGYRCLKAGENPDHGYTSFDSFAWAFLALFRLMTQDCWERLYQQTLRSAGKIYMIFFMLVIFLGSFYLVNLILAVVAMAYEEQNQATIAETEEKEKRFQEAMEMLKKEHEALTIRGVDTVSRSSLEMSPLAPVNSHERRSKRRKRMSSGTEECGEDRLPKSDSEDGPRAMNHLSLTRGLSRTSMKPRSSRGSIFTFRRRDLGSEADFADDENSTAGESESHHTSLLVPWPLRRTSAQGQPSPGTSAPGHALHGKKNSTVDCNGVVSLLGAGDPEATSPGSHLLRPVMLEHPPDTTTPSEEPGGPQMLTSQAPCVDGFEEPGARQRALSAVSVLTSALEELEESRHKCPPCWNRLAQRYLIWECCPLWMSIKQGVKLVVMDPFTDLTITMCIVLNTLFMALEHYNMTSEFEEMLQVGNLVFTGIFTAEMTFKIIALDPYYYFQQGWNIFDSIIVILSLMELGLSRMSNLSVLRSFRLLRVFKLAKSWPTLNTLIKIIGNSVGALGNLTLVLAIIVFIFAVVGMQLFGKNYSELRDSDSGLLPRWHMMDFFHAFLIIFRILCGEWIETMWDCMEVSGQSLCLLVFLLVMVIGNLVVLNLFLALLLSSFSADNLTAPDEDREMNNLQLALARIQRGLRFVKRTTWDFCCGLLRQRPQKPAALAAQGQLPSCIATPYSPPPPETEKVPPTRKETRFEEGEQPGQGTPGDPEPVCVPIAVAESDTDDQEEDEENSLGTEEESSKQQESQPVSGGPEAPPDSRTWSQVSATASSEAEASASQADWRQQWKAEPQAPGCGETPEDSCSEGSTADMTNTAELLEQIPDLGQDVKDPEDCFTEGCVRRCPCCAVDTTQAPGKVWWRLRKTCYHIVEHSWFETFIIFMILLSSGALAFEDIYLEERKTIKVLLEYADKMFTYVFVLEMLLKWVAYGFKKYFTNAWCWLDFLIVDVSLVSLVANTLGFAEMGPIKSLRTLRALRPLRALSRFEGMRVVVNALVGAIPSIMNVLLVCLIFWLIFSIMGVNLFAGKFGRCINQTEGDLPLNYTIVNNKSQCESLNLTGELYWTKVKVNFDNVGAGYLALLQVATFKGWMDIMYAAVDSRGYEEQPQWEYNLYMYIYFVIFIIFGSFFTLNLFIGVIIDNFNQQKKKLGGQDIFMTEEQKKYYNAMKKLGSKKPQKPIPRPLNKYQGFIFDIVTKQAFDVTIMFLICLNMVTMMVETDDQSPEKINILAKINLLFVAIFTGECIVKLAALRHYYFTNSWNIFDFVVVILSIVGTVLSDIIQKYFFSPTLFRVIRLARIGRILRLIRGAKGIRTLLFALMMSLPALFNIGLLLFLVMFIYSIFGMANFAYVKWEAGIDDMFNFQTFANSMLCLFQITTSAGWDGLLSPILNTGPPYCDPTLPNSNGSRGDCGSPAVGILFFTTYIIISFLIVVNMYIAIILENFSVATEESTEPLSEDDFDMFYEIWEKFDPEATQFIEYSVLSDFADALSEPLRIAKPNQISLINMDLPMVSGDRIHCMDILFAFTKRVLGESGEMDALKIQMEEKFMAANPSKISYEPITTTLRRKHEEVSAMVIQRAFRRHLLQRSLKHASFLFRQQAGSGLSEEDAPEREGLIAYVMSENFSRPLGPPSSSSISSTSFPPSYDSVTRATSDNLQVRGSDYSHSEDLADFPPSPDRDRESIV
Summary of the method: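 Stable HEK293 line expressing human NaV1.5, recorded by population patch clamp on the IonWorks Quattro.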

CC[C@H](C)[C@@H]1NC(=O)[C@@H]2CSSC[C@@H]3NC(=O)[C@H](C(C)C)NC(=O)[C@H](CC(C)C)NC(=O)[C@H](CC(N)=O)NC(=O)[C@@H]4CCCN4C(=O)[C@H](CCCNC(=N)N)NC(=O)[C@H](CSSC[C@H](NC(=O)[C@@H](N)CC(=O)O)C(=O)N[C@@H](CC(C)C)C(=O)NCC(=O)N[C@@H](Cc4c[nH]c5ccccc45)C(=O)N[C@@H](CCSC)C(=O)N[C@@H](CCCNC(=N)N)C(=O)N[C@@H](CCCCN)C(=O)N2)NC(=O)[C@H](CSSC[C@@H](C(=O)N[C@@H](CCCCN)C(=O)N[C@@H](Cc2ccc(O)cc2)C(=O)N[C@H](C(=O)N[C@@H](Cc2ccccc2)C(N)=O)C(C)C)NC(=O)[C@H](Cc2c[nH]c4ccccc24)NC(=O)[C@H](CCCCN)NC(=O)[C@H](Cc2cnc[nH]2)NC(=O)[C@H]([C@@H](C)O)NC(=O)[C@H](CCCNC(=N)N)NC(=O)[C@H](CO)NC3=O)NC(=O)[C@H](CCCCN)NC(=O)[C@H](CC(=O)O)NC(=O)[C@H](CC(N)=O)NC(=O)[C@H](CC(=O)O)NC(=O)[C@@H]2CCCN2C1=O (H-DCLGWMRKCIPDNDKCCRPNLVCSRTHKWCKYVF-NH2; disulfide 2-17, 9-23, 16-30)
IC50 [1]: 0.2 µM
IC50 [2]: > 5 µM

CC[C@H](C)[C@@H]1NC(=O)[C@@H]2CSSC[C@@H]3NC(=O)[C@H](C(C)C)NC(=O)[C@H](CC(C)C)NC(=O)[C@H](CC(N)=O)NC(=O)[C@@H]4CCCN4C(=O)[C@H](CCCNC(=N)N)NC(=O)[C@H](CSSC[C@H](NC(=O)[C@@H](N)CC(=O)O)C(=O)N[C@@H](CC(C)C)C(=O)NCC(=O)N[C@@H](Cc4ccccc4)C(=O)N[C@@H](CCSC)C(=O)N[C@@H](CCCNC(=N)N)C(=O)N[C@@H](CCCCN)C(=O)N2)NC(=O)[C@H](CSSC[C@@H](C(=O)N[C@@H](CCCCN)C(=O)N[C@@H](Cc2ccc(O)cc2)C(=O)N[C@H](C(=O)N[C@@H](Cc2ccccc2)C(N)=O)C(C)C)NC(=O)[C@H](CCCNC(=N)N)NC(=O)[C@H](CCCCN)NC(=O)[C@H](Cc2cnc[nH]2)NC(=O)[C@H]([C@@H](C)O)NC(=O)[C@H](CCCNC(=N)N)NC(=O)[C@H](CO)NC3=O)NC(=O)[C@H](CCCCN)NC(=O)[C@H](CC(=O)O)NC(=O)[C@H](CC(N)=O)NC(=O)[C@H](CC(=O)O)NC(=O)[C@@H]2CCCN2C1=O (H-DCLGFMRKCIPDNDKCCRPNLVCSRTHKRCKYVF-NH2; disulfide 2-17, 9-23, 16-30)
IC50 [1]: > 5 µM
IC50 [2]: > 5 µM

CC[C@H](C)[C@@H]1NC(=O)[C@@H]2CSSC[C@@H]3NC(=O)[C@H](C(C)C)NC(=O)[C@H](CC(C)C)NC(=O)[C@H](CC(N)=O)NC(=O)[C@@H]4CCCN4C(=O)[C@H](CCCNC(=N)N)NC(=O)[C@H](CSSC[C@H](NC(=O)[C@@H](N)CC(=O)O)C(=O)N[C@@H](CC(C)C)C(=O)NCC(=O)N[C@@H](Cc4ccccc4)C(=O)N[C@@H](CCSC)C(=O)N[C@@H](CCCNC(=N)N)C(=O)N[C@@H](CCCCN)C(=O)N2)NC(=O)[C@H](CSSC[C@@H](C(=O)N[C@@H](CCCCN)C(N)=O)NC(=O)[C@H](Cc2c[nH]c4ccccc24)NC(=O)[C@H](CCCCN)NC(=O)[C@H](Cc2cnc[nH]2)NC(=O)[C@H]([C@@H](C)O)NC(=O)[C@H](CCCNC(=N)N)NC(=O)[C@H](CO)NC3=O)NC(=O)[C@H](CCCCN)NC(=O)[C@H](CC(=O)O)NC(=O)[C@H](CC(N)=O)NC(=O)[C@H](CC(=O)O)NC(=O)[C@@H]2CCCN2C1=O (H-DCLGFMRKCIPDNDKCCRPNLVCSRTHKWCK-NH2; disulfide 2-17, 9-23, 16-30)
IC50 [1]: > 5 µM
IC50 [2]: > 5 µM

CSCC[C@@H]1NC(=O)[C@H](Cc2ccccc2)NC(=O)CNC(=O)[C@H](CC(C)C)NC(=O)[C@@H](NC(=O)[C@@H](N)CC(=O)O)CSSC[C@@H]2NC(=O)[C@@H]3CSSC[C@@H](C(=O)N[C@@H](CCCCN)C(=O)N[C@@H](Cc4ccc(O)cc4)C(=O)N[C@H](C(=O)N[C@@H](Cc4ccccc4)C(N)=O)C(C)C)NC(=O)[C@H](Cc4c[nH]c5ccccc45)NC(=O)[C@H](CCCCN)NC(=O)[C@H](Cc4cnc[nH]4)NC(=O)[C@H]([C@@H](C)O)NC(=O)[C@H](CCCNC(=N)N)NC(=O)[C@H](CO)NC(=O)[C@H](CSSC[C@H](NC(=O)[C@H](CCCCN)NC(=O)[C@H](CCCNC(=N)N)NC1=O)C(=O)N[C@@H](CO)C(=O)N1CCC[C@H]1C(=O)N[C@@H](CC(=O)O)C(=O)N[C@@H](CC(N)=O)C(=O)N[C@@H](CC(=O)O)C(=O)N[C@@H](CCCCN)C(=O)N3)NC(=O)[C@H](C(C)C)NC(=O)[C@H](CC(C)C)NC(=O)[C@H](CC(N)=O)NC(=O)[C@@H]1CCCN1C(=O)[C@H](CCCNC(=N)N)NC2=O (H-DCLGFMRKCSPDNDKCCRPNLVCSRTHKWCKYVF-NH2; disulfide 2-17, 9-23, 16-30)
IC50 [2]: > 2.7 µM

CC[C@H](C)[C@@H]1NC(=O)[C@@H]2CSSC[C@@H]3NC(=O)[C@H](C(C)C)NC(=O)[C@H](CC(C)C)NC(=O)[C@H](CC(N)=O)NC(=O)[C@@H]4CCCN4C(=O)[C@H](CCCNC(=N)N)NC(=O)[C@H](CSSC[C@H](NC(=O)[C@@H](N)CC(=O)O)C(=O)N[C@@H](CC(C)C)C(=O)NCC(=O)N[C@@H](Cc4ccccc4)C(=O)N[C@@H](CCSC)C(=O)N[C@@H](CCCNC(=N)N)C(=O)N[C@@H](CCCCN)C(=O)N2)NC(=O)[C@H](CSSC[C@@H](C(=O)N[C@@H](CCCCN)C(=O)N[C@@H](CCCNC(=N)N)C(=O)N[C@H](C(=O)N[C@@H](Cc2ccccc2)C(N)=O)C(C)C)NC(=O)[C@H](Cc2c[nH]c4ccccc24)NC(=O)[C@H](CCCCN)NC(=O)[C@H](Cc2cnc[nH]2)NC(=O)[C@H]([C@@H](C)O)NC(=O)[C@H](CCCNC(=N)N)NC(=O)[C@H](CO)NC3=O)NC(=O)[C@H](CCCCN)NC(=O)[C@H](CC(=O)O)NC(=O)[C@H](CC(N)=O)NC(=O)[C@H](CC(=O)O)NC(=O)[C@@H]2CCCN2C1=O (H-DCLGFMRKCIPDNDKCCRPNLVCSRTHKWCKRVF-NH2; disulfide 2-17, 9-23, 16-30)
IC50 [2]: > 5 µM

CC[C@H](C)[C@@H]1NC(=O)[C@@H]2CSSC[C@@H]3NC(=O)[C@H](C(C)C)NC(=O)[C@H](CC(C)C)NC(=O)[C@H](CC(N)=O)NC(=O)[C@@H]4CCCN4C(=O)[C@H](CCCNC(=N)N)NC(=O)[C@H](CSSC[C@H](NC(=O)[C@@H](N)CC(=O)O)C(=O)N[C@@H](CC(C)C)C(=O)NCC(=O)N[C@@H](Cc4ccccc4)C(=O)N[C@@H](Cc4cccc5ccccc45)C(=O)N[C@@H](CCCNC(=N)N)C(=O)N[C@@H](CCCCN)C(=O)N2)NC(=O)[C@H](CSSC[C@@H](C(=O)N[C@@H](CCCCN)C(=O)N[C@@H](Cc2ccc(O)cc2)C(=O)N[C@H](C(=O)N[C@@H](Cc2ccccc2)C(N)=O)C(C)C)NC(=O)[C@H](Cc2c[nH]c4ccccc24)NC(=O)[C@H](CCCCN)NC(=O)[C@H](Cc2cnc[nH]2)NC(=O)[C@H]([C@@H](C)O)NC(=O)[C@H](CCCNC(=N)N)NC(=O)[C@H](CO)NC3=O)NC(=O)[C@H](CCCCN)NC(=O)[C@H](CC(=O)O)NC(=O)[C@H](CC(N)=O)NC(=O)[C@H](CC(=O)O)NC(=O)[C@@H]2CCCN2C1=O
IC50 [2]: 2.3 µM
